UPR XBP1 act: activators of adaptive arm of unfolded protein response (XBP1). CHO-XBP1 luciferase reporter, IRE1-XBP1 UPR activation, luminescence; percent of tunicamycin response, DMSO as zero. 0.33% of 330,000 active. AID 463104. activation, % at 20 µM;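 active = versus positive control, 20 µM dose yields 30% or more activation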;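 note: 100% = tunicamycin at 10 µg/mL and 0% = DMSO only wells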
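Assay system: IRE1-XBP1 luciferase reporter CHO line. Input: 1000 cells/well. Buffer or medium: F12 with 10% serum. Doses: 20 µM, 1% DMSO. Times: overnight seeding at 37 °C, 6 h compound treatment at 37 °C. Technique: Steady-Glo luciferase glow luminescence, 10 min after reagent addition.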
Jurkat NFkB inh: inhibitors of the PMA/ionomycin-induced NF-kB reporter in Jurkat cells | inhibition, % at 4 µM | AID 435003 | 0.53% of 330,000 active | PMA/ionomycin-induced NF-kB luciferase reporter, luminescence; in the data active = inhibition above about 50%
CHOP inh: blocks CHOP induction under ER stress. inhibition, % at 10 µM. CHO-K1 CHOP-promoter luciferase, tunicamycin-induced, 15-18 h. 3.8% of 220,000 active;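 active = compounds that reduced the stress-induced luciferase reporter signal by more than about 70% of percent inhibition, limit read from the data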;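 note: 0% = tunicamycin plus vehicle and 100% = wells without tunicamycin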
697 NFkB inh: inhibitors of the PMA/ionomycin-induced NF-kB reporter in 697 B cells | AID 435022 | 697 B-cell NF-kB luciferase reporter, 16 h | inhibition, % at 4 µM | 0.33% of 330,000 active; in the data active = inhibition above about 35%
UPR CHOP act: apoptotic UPR (CHOP) activation; activation, % at 10 µM; 0.34% of 330,000 active; CHO-CHOP luciferase reporter, luminescence; percent of tunicamycin response over DMSO baseline;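 active = at 10 µM dose, activation of 40% or more, normalized to positive control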;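 note: 100% = tunicamycin at 10 µg/mL and 0% = DMSO alone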
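System: CHO-CHOP luciferase reporter cell line; amount: 500 cells/well; buffer or medium: F12 medium containing 10% fetal bovine serum; incubation: 6 h compound exposure at 37 °C after overnight seeding; measured by: luciferase luminescence after 10 min with Steady-Glo reagent; evaluation: % reporter activation, DMSO baseline versus tunicamycin full activation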
XBP1 UPR conf: adaptive UPR (XBP1) activation, confirmed; shares compounds with UPR XBP1 act; CHO-XBP1 IRE1-XBP1 luciferase reporter, luminescence; activation, % at 20 µM; 63% of 1,000 active; AID 485299;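 active = reporter signal at least 30% of the positive control's activation in two or more of four replicate wells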;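 note: plate controls were DMSO negative control for no effect and tunicamycin 10 µg/mL positive control for full effect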
* = called active by the depositor; . = not tested or not shown. The entries come from a sample that favours hits as a whole.

SMILES	UPR XBP1 act	Jurkat NFkB inh	CHOP inh	697 NFkB inh	UPR CHOP act	XBP1 UPR conf
Cc1cc(C)cc(NC(=O)Cn2c(=O)oc3cc(S(=O)(=O)N4CCC(C)CC4)ccc32)c1	32.3*	-2.1	71.9*	-2.9	0.0	0.6
COc1cc(C#N)ccc1OCC(=O)NCCC1=CCCCC1	4.6	-3.5	.	21.9	0.8	.
CC1CCCN(CCCNS(=O)(=O)c2ccc3c(c2)CCN3C(=O)C2CC2)C1 (centres undefined)	-3.8	-16.8	.	5.2	-2.4	.
Cc1ccc2[nH]c3c(=O)n(CC(=O)N4CC(C)CC(C)C4)ncc3c2c1 (centres undefined)	31.7*	-4.5	.	-14.8	4.1	0.7
Cn1nc(CC(=O)NC2CCCCCCCCCCC2)c2ccccc2c1=O	-2.6	5.2	61.2	-36.7	0.4	.
O=C(NCCc1ccccc1)C1CCCN(C(=O)Nc2ccc(F)cc2)C1 (centres undefined)	-1.0	-3.6	.	0.4	1.8	.
COc1ccc(C(CCNC(C)c2ccccc2)c2ccc(F)cc2)cc1 (centres undefined)	45.5*	6.6	15.0	-5.5	1.7	63.2*
COc1ccc(C(=O)NCC(=O)OCC(=O)N2CC(C)OC(C)C2)cc1OC (centres undefined)	-0.8	-11.3	.	7.1	-2.4	.
Oc1ccc(-c2nccc(-c3cccs3)n2)cc1	5.9	-75.8	58.0	-68.3	9.2	.
CSCCC(NC(=O)c1cccc([N+](=O)[O-])c1)C(=O)OCC(=O)N1CCCC1=O (centres undefined)	-3.4	5.5	.	20.9	0.6	.
O=C(NC(=Nc1nc2ccccc2o1)NC(=O)c1ccccc1)c1ccccc1	31.9*	-65.6	61.4	-60.5	11.7	28.9
O=C(Nc1c2c(nn1-c1ccccc1)CS(=O)C2)c1ccco1 (centres undefined)	-1.0	10.8	.	22.4	1.2	.
O=C(Nc1ccc(-c2nc3c(ccc4ccccc43)o2)cc1)c1ccco1	33.0*	-54.4	79.4*	-103.0	18.2	15.0
C[C@@H]1CCC[C@@]2(O[C@H](CCO)C[C@H](O)[C@H]2O)O1	-0.5	-0.4	.	-59.2	-1.9	.
Cc1c(Cl)cccc1Nc1nc(NCCO)c2ccccc2n1	74.9*	-5.7	.	0.9	9.0	58.2*
CCN(c1ccc(OC)cc1)S(=O)(=O)c1nnc(NC(=O)COc2ccc(F)cc2)s1	-2.7	-6.6	.	-28.3	-1.3	.
N/C(=N\c1nc(CSc2ccccn2)cc(=O)[nH]1)Nc1ccc(Cl)cc1Cl	31.6*	7.6	17.6	7.5	-3.0	32.2*
COc1ccccc1C(=O)Nc1ccc2c(c1)nc(CCNC(C)=O)n2C	0.1	-41.9	-3.2	-38.0	1.7	.
Cc1cc(-n2c(SCC(=O)Nc3ccc(F)c(F)c3)nc3n[nH]c(C)c3c2=N)ccc1Cl	34.5*	22.7	.	-10.6	9.5	60.2*
COc1ccc2c(c1)NC(c1cc(Cl)cc(Cl)c1O)c1cccn1-2 (centres undefined)	48.9*	-1.5	30.4	4.6	5.7	56.7*
ClC(Cl)(Cl)c1nc2ccccc2n2nncc12	30.9*	25.7	.	24.2	-1.1	21.7
COc1ccc2[nH]c3c(c2c1)CCN1C(=O)C(CC(=O)NC/C=C(\C)CCC=C(C)C)C[C@H](C(=O)N2CCOCC2)[C@@]31CCC1CCCC1 (some centres undefined)	47.2*	.	.	10.4	7.6	57.5*
O=C(Nc1ncccc1O)c1cccc(S(=O)(=O)NCc2ccccc2)c1	-1.7	11.8	.	7.7	1.6	.
CCOC(=O)c1cnc(-n2nc(C)cc2C)nc1NNc1ncc(-c2ccccc2)cn1	-0.4	4.7	26.6	-1.4	-1.4	.
COc1ccc(C(CCNCc2ccccc2)c2ccc(F)cc2)cc1 (centres undefined)	48.2*	-3.3	20.2	6.2	0.6	71.3*
SMILES	UPR XBP1 act	Jurkat NFkB inh	CHOP inh	697 NFkB inh	UPR CHOP act	XBP1 UPR conf
CC(C)(C)C1CCc2sc(-c3nnc(CCl)o3)cc2C1 (centres undefined)	44.1*	-25.3	-14.6	-33.8	35.4	9.5
COc1ccc(-c2cnc(N)nc2-c2ccc(OCc3ccccc3)cc2O)cc1	2.8	8.0	16.3	1.4	0.7	.
COc1cc(/C=N/Nc2nc(Nc3ccc(C)cc3)nc(-n3nc(C)cc3C)n2)cc(OC)c1OC	50.5*	38.7	22.0	8.8	13.7	68.9*
O=C1c2cccc3cc(Br)cc(c23)C(=O)N1Nc1ccc(Br)cc1	39.7*	1.1	37.8	-20.3	22.3	33.2*
CC1(C)CC[C@@]23CC[C@]4(C)[C@@](OC2=O)(C3C1)[C@H]1O[C@H]1C1[C@@]2(C)CC[C@H](O)C(C)(C)C2CC[C@]14C (some centres undefined)	50.1*	11.8	.	20.9	0.3	46.1*
CC(C)C(=O)N(c1cc2sc(=O)oc2c2ccccc12)S(=O)(=O)c1cccs1	48.0*	11.1	69.4	-0.5	24.1	49.0*
O=C(N/N=C/c1cccc([N+](=O)[O-])c1)c1cccs1	7.0	-27.7	-19.1	-33.6	2.7	.
CN(C)CCCNC(=O)c1ccc(-c2nc(-c3ccc(Cl)cc3)cs2)cc1	82.3*	-3.6	-64.9	-164.3	8.8	159.3*
COc1ccc(/C=N/Nc2nnc(-c3ccccc3)c(=O)[nH]2)cc1	49.4*	-12.1	-73.2	-9.4	31.2	73.2*
N#C/C(=C/c1ccc(-c2ccc(S(N)(=O)=O)cc2)o1)C(=O)Nc1ccccc1	10.1	10.5	39.4	11.6	1.1	.
CCN1CCN(C(=S)Nc2ccc3nc4n(c(=O)c3c2)CCCCC4)CC1	-3.4	-1.8	14.4	-1.4	-1.7	.
C=CCN1C(=O)c2ccccc2NC1c1cc(Br)cs1 (centres undefined)	5.6	5.3	.	-1.4	1.3	.
C=CCn1c(NC(=O)c2ccccc2Cl)c(C#N)c2nc3ccccc3nc21	35.2*	4.1	-15.7	-10.2	0.2	-0.7
CCN(CC)C(C)C(=O)N1c2ccccc2Sc2ccccc21 (centres undefined)	.	.	-9.5	.	.	.
CCOC(=O)C1=C(O)/C(=C/c2cn(CC(=O)NCC3CCCO3)c3ccccc23)SC1=Nc1ccc(C)cc1 (centres undefined)	65.9*	17.8	.	-12.4	23.0	30.9*
O=C(CN(C(=O)c1csnn1)c1cccc2ccccc12)NCc1ccccc1	-0.7	0.8	.	-7.0	0.8	.
CCc1ccc(C2NC(=S)NC3=C2C(=O)N(c2ccccc2OC)C(c2ccc(CC)cc2)N3)cc1 (centres undefined)	4.9	3.5	45.3	17.2	3.2	.

Compound activity (PubChem BioAssay)
